These results are taken from ChEMBL document CHEMBL1158886, “Melophlins C-O, thirteen novel tetramic acids from the marine sponge Melophlus sarassinorum” (J Nat Prod, 2003).

For experiment [1], the system named is TF-1. The experiment is described as follows: Cytotoxicity against human TF1 cells. The class given is functional, cell-based.
The test system of experiment [2] is HeLa. The experiment is described as follows: Cytotoxicity against human HeLa cells. Format: functional, cell-based.
Experiment [3] deals with Bacillus subtilis. The experiment in a line: Antimicrobial activity against Bacillus subtilis 168 at 5 and 10 ug after 24 hrs by agar diffusion method. Format: functional, organism-based. The essentials: (§1)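 Paper disks (5 mm) loaded with 5 or 10 µg of compound in MeOH, set on LB agar plates seeded with the test bacterium. Incubated 24 h at 37 °C, then inhibition zone diameters recorded. Disks carrying solvent only served as controls.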

For experiment [4], the system named is Candida albicans. The experiment is described as follows: Antimicrobial activity against Candida albicans at 5 and 10 ug after 24 hrs by agar diffusion method. Format: functional, organism-based. A digest of the protocol: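 Disks (5 mm) carrying 5 or 10 µg of compound in MeOH were placed on YPD agar plates inoculated with C. albicans. Inhibition zones were read after 24 h at 27 °C. Solvent-only disks served as controls.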
For orientation: In agar diffusion tests the substance spreads into inoculated agar from a disc or well.

Experiment [5] deals with Staphylococcus aureus. The experiment is described as follows: Antimicrobial activity against Staphylococcus aureus ATCC 25923 at 5 and 10 ug after 24 hrs by agar diffusion method. The class given is functional, organism-based. The essentials: as §1
Experiment [6] relates to Artemia salina. The experiment in a line: Toxicity against Artemia salina. Format: organism-based.

In brackets after ≈: the same amount, converted by molar mass. Activity calls are given as the source filed them. The calls are words filed in the database; no cut-off is given here.

For the molecule `CC(C)CCCCCCCCC/C(O)=C1\C(=O)C(C)N(C)C1=O` (configuration not stated), the result in experiment [1] and in experiment [2] was inactive.
Turning to `CC(C)CCCCCCCCCCC/C(O)=C1\C(=O)CN(C)C1=O`, the outcome in experiment [1] and in experiment [2] was inactive.
For `CC(C)CCCCCCCCCCCC/C(O)=C1\C(=O)CN(C)C1=O`, the outcome in experiment [1] and in experiment [2] was inactive.
As for `CCC(C)CCCCCCCC/C(O)=C1\C(=O)C(C)N(C)C1=O` (configuration not stated), the result in experiment [1] and in experiment [2] was inactive.
Turning to `CCCCCCCCCCC/C(O)=C1\C(=O)C(C)N(C)C1=O` (configuration not stated), the outcome in experiment [1] and in experiment [2] was inactive.
Consider `CCCCCCCC(C)CCC/C(O)=C1\C(=O)C(C)N(C)C1=O` (configuration not stated) [MELOPHLIN C], for which the result in experiment [3], in experiment [4] and in experiment [5] was Active. Moreover, the IC50 (as a rule, the concentration needed to halve the response being measured) in experiment [6] is 36.6 µg/mL (≈ 113 µM). The result in experiment [1] and in experiment [2] was inactive.
`CCCCCCCCCCCCC/C(O)=C1\C(=O)CN(C)C1=O` [MELOPHLIN G] had an IC50 in experiment [6] of 48.8 µg/mL (≈ 151 µM). Also, the result in experiment [1] and in experiment [2] was inactive.
In turn, `CCC(C)CCCCCCCCCC/C(O)=C1\C(=O)CN(C)C1=O` (configuration not stated) [MELOPHLIN I] gave an IC50 in experiment [6] of 52.6 µg/mL (≈ 156 µM). Besides, the result in experiment [1] and in experiment [2] was inactive.
